# Test system: M14
# Experiment: Growth inhibition of human M14 cells after 48 hrs by sulforhodamine B assay
# Type: functional
# Conditions: M14, 48 h
# How it was run: (§1)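 NCI screen panel. Five 10-fold concentrations from 10^-4 to 10^-8 M. Exposure for the last 48 h of a 72 h incubation. Growth estimated by sulforhodamine B protein assay. GI50 is the concentration giving 50% growth inhibition. Where that level was not reached or was exceeded, the value is given as above or below the highest or lowest concentration tested.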
row,Structure (SMILES),GI50 [µM]
1,N#CC(C#N)=CN1CCN(C(=O)c2ccccc2)C1=S,37.3

# Test system: HOP-92
# Experiment: Growth inhibition of human HOP92 cells after 48 hrs by sulforhodamine B assay
# Type: functional
# Conditions: HOP-92, 48 h
# How it was run: as §1
row,Structure (SMILES),GI50 [µM]
1,N#CC(C#N)=CN1CCN(C(=O)c2ccccc2)C1=S,56.8

# Test system: Malme-3M
# Experiment: Growth inhibition of human MALME-3M cells after 48 hrs by sulforhodamine B assay
# Type: functional
# Conditions: not given
# How it was run: as §1
row,Structure (SMILES),GI50 [µM]
1,N#CC(C#N)=CN1CCN(C(=O)c2ccccc2)C1=S,10.2

# Test system: 786-0
# Experiment: Growth inhibition of human 786-0 cells after 48 hrs by sulforhodamine B assay
# Type: functional
# Conditions: 786-0, 48 h
# How it was run: as §1
row,Structure (SMILES),GI50 [µM]
1,N#CC(C#N)=CN1CCN(C(=O)c2ccccc2)C1=S,38.9

# Test system: IGROV-1
# Experiment: Growth inhibition of human IGROV1 cells after 48 hrs by sulforhodamine B assay
# Type: functional
# Conditions: IGROV-1, 48 h
# How it was run: as §1
row,Structure (SMILES),GI50 [µM]
1,N#CC(C#N)=CN1CCN(C(=O)c2ccccc2)C1=S,28.2

# Test system: SK-OV-3
# Experiment: Growth inhibition of human SKOV3 cells after 48 hrs by sulforhodamine B assay
# Type: functional
# Conditions: SK-OV-3, 48 h
# How it was run: as §1
row,Structure (SMILES),GI50 [µM]
1,N#CC(C#N)=CN1CCN(C(=O)c2ccccc2)C1=S,66.7

# Test system: MDA-MB-231
# Experiment: Growth inhibition of human MDA-MB-231 cells after 48 hrs by sulforhodamine B assay
# Type: functional
# Conditions: MDA-MB-231, 48 h
# How it was run: as §1
row,Structure (SMILES),GI50 [µM]
1,N#CC(C#N)=CN1CCN(C(=O)c2ccccc2)C1=S,36.1

# Test system: not listed separately
# Experiment: Growth inhibition of human […] cells after 48 hrs by sulforhodamine B assay
# Type: functional
# Conditions: not given
# How it was run: as §1
row,Structure (SMILES),GI50 [µM]
1,N#CC(C#N)=CN1CCN(C(=O)c2ccccc2)C1=S,35.3

# Test system: SR
# Experiment: Growth inhibition of human SR cells after 48 hrs by sulforhodamine B assay
# Type: functional
# Conditions: not given
# How it was run: (§2)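 NCI in vitro panel screen. Compounds tested at five 10-fold dilutions, 10^-4 to 10^-8 M. Cells in 96-well plates were exposed for the last 48 h of a 72 h incubation. Viability/growth was read by sulforhodamine B protein assay. GI50 is the concentration giving 50% growth inhibition. Values beyond the tested range are reported as greater or less than the maximum or minimum concentration.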
row,Structure (SMILES),GI50 [µM]
1,N#CC(C#N)=CN1CCN(C(=O)c2ccccc2)C1=S,18.8

# Test system: SW-620
# Experiment: Growth inhibition of human SW620 cells after 48 hrs by sulforhodamine B assay
# Type: functional
# Conditions: SW-620, 48 h
# How it was run: as §2
row,Structure (SMILES),GI50 [µM]
1,N#CC(C#N)=CN1CCN(C(=O)c2ccccc2)C1=S,33.7

# Test system: ACHN
# Experiment: Growth inhibition of human ACHN cells after 48 hrs by sulforhodamine B assay
# Type: functional
# Conditions: not given
# How it was run: as §1
row,Structure (SMILES),GI50 [µM]
1,N#CC(C#N)=CN1CCN(C(=O)c2ccccc2)C1=S,18.8

# Test system: MCF7
# Experiment: Growth inhibition of human MCF7 cells after 48 hrs by sulforhodamine B assay
# Type: functional
# Conditions: MCF7, 48 h
# How it was run: as §1
row,Structure (SMILES),GI50 [µM]
1,N#CC(C#N)=CN1CCN(C(=O)c2ccccc2)C1=S,16.7

# Test system: UACC-62
# Experiment: Growth inhibition of human UACC62 cells after 48 hrs by sulforhodamine B assay
# Type: functional
# Conditions: UACC-62, 48 h
# How it was run: as §2
row,Structure (SMILES),GI50 [µM]
1,N#CC(C#N)=CN1CCN(C(=O)c2ccccc2)C1=S,50.4

# Test system: KM12
# Experiment: Growth inhibition of human KM12 cells after 48 hrs by sulforhodamine B assay
# Type: functional
# Conditions: KM12, 48 h
# How it was run: as §1
row,Structure (SMILES),GI50 [µM]
1,N#CC(C#N)=CN1CCN(C(=O)c2ccccc2)C1=S,32.3

# Test system: UO-31
# Experiment: Growth inhibition of human UO31 cells after 48 hrs by sulforhodamine B assay
# Type: functional
# Conditions: UO-31, 48 h
# How it was run: as §2
row,Structure (SMILES),GI50 [µM]
1,N#CC(C#N)=CN1CCN(C(=O)c2ccccc2)C1=S,20.4

# Test system: HL-60(TB)
# Experiment: Growth inhibition of human HL-60(TB) cells after 48 hrs by sulforhodamine B assay
# Type: functional
# Conditions: HL-60, 48 h
# How it was run: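 NCI 60-cell-line screen protocol: cells exposed to compound at five 10-fold dilutions from 10^-4 to 10^-8 M for the last 48 h of a 72 h incubation. Sulforhodamine B protein assay estimated viability/growth. GI50 (50% growth inhibition) derived; where not reached or exceeded, reported as greater or less than the highest or lowest concentration tested.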
row,Structure (SMILES),GI50 [µM]
1,N#CC(C#N)=CN1CCN(C(=O)c2ccccc2)C1=S,33.5

# Test system: T47D
# Experiment: Growth inhibition of human T47D cells after 48 hrs by sulforhodamine B assay
# Type: functional
# Conditions: not given
# How it was run: as §2
row,Structure (SMILES),GI50 [µM]
1,N#CC(C#N)=CN1CCN(C(=O)c2ccccc2)C1=S,89.2

# Test system: OVCAR-8
# Experiment: Growth inhibition of human OVCAR8 cells after 48 hrs by sulforhodamine B assay
# Type: functional
# Conditions: OVCAR-8, 48 h
# How it was run: as §1
row,Structure (SMILES),GI50 [µM]
1,N#CC(C#N)=CN1CCN(C(=O)c2ccccc2)C1=S,77

# Test system: SK-MEL-28
# Experiment: Growth inhibition of human SK-MEL-28 cells after 48 hrs by sulforhodamine B assay
# Type: functional
# Conditions: SK-MEL-28, 48 h
# How it was run: as §1
row,Structure (SMILES),GI50 [µM]
1,N#CC(C#N)=CN1CCN(C(=O)c2ccccc2)C1=S,45.5

# Test system: NCI-H23
# Experiment: Growth inhibition of human NCI-H23 cells after 48 hrs by sulforhodamine B assay
# Type: functional
# Conditions: NCI-H23, 48 h
# How it was run: as §1
row,Structure (SMILES),GI50 [µM]
1,N#CC(C#N)=CN1CCN(C(=O)c2ccccc2)C1=S,26.1

# Test system: MDA-MB-435
# Experiment: Growth inhibition of human MDA-MB-435 cells after 48 hrs by sulforhodamine B assay
# Type: functional
# Conditions: MDA-MB-435, 48 h
# How it was run: as §1
row,Structure (SMILES),GI50 [µM]
1,N#CC(C#N)=CN1CCN(C(=O)c2ccccc2)C1=S,38.8

# Test system: DU-145
# Experiment: Growth inhibition of human DU145 cells after 48 hrs by sulforhodamine B assay
# Type: functional
# Conditions: DU-145, 48 h
# How it was run: as §1
row,Structure (SMILES),GI50 [µM]
1,N#CC(C#N)=CN1CCN(C(=O)c2ccccc2)C1=S,24.4

# Test system: UACC-257
# Experiment: Growth inhibition of human UACC257 cells after 48 hrs by sulforhodamine B assay
# Type: functional
# Conditions: UACC-257, 48 h
# How it was run: as §2
row,Structure (SMILES),GI50 [µM]
1,N#CC(C#N)=CN1CCN(C(=O)c2ccccc2)C1=S,25.3
